High-throughput results (PubChem BioAssay)
b-catenin transl = beta-catenin nuclear translocation modulation. AID 1665. nuclear translocation activity, % at 5 µM. HeLa beta-catenin nuclear translocation, immunofluorescence imaging. 190,000 tested, 0.3% active;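 active = nuclear translocation activity above 50% at 5 µM, with a well cell count of 50 or more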;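 also: per-cell ratio of nuclear to cytoplasmic median beta-catenin stain intensity; plate controls were DMSO negative control for no effect and GSK-3 inhibitor IX positive control for full effect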
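assay system = human HeLa cells, endogenous beta-catenin | times = compound treatment 24 h, 37°C, 5% CO2 | detection = Anti-beta-catenin immunofluorescence on PFA-fixed, Triton-permeabilized cells, DAPI nuclei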
Autophagy mod = modulators of autophagy; 190,000 tested, 0.98% active; calls only at 10 µM (by protocol); MEF GFP-LC3 puncta imaging; test concentration mostly 10 µM;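 active = percentage of spot-positive cells more than 3 SD above its plate mean, without a fluorescence outlier flag or 80% toxicity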;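 also: spot-positive cell cutoff set from DMSO-treated cells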
CHOP inh = blocks CHOP induction under ER stress. CHO-K1 CHOP-promoter luciferase, tunicamycin-induced, 15-18 h. inhibition, % at 10 µM. 220,000 tested, 3.8% active;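 active = compounds that reduced the stress-induced luciferase reporter signal by more than about 70% of percent inhibition, limit read from the data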;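 also: 0% = tunicamycin plus vehicle and 100% = wells without tunicamycin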
Dynein cargo inh = dynein cargo transport inhibition. 3617.4 mouse cells, GR-EGFP nuclear translocation imaging; test concentration mostly 20 µM; stimulated with dexamethasone, 1 µM; hits give low values. z-score, hits read low. 220,000 tested, 0.47% active;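 active = plate z-score of nuclear minus cytoplasmic receptor signal below a set negative limit, without overly bright fluorescence or cell loss, cut at about -3.5 in these data, passing the limit was not always enough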;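 also: z-score of nuclear minus cytoplasmic ring GR-EGFP intensity difference per well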
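Medium: Induction medium lacking tetracycline, stripped serum | Probe or stimulus: 1.0 µM final dexamethasone stimulus | Schedule: 48 h induction, then 1 h compound, then 30 min agonist, 37 °C | Signal: Automated 10x imaging of fixed Hoechst-stained cells | Evaluation: Per-cell GR-EGFP intensity, nucleus versus surrounding cytoplasmic ring, well-averaged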
Lmaj promast = inhibitors of Leishmania major promastigote growth; Leishmania major promastigotes, resazurin fluorescence viability; inhibition, % at 10 µM; 200,000 tested, 9% active; in the data active = inhibition above about 50%;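 also: promastigotes grown with compound for 44 hours at 28 °C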
MT stabilizer = microtubule stabilization, imaging screen | % tubulin-high responders, % at 10 µM | 200,000 tested, 0.83% active | HeLa tubulin immunostaining HCS, 24 h; share of cells brighter than vehicle mean+2SD;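 active = plate Z-score above 3 for both tubulin-high and condensed-nucleus cell shares, with cell loss under 80%, at 10 µM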;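 also: anti alpha tubulin signal scored within the nucleus-defined area of each cell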
CHOP inh conf = confirmation of CHOP induction inhibitors; shares compounds with CHOP inh; CHO-CHOP promoter luciferase reporter, tunicamycin-induced, luminescence; inhibition, % at 10 µM; 2,100 tested, 45% active; AID 504437;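 active = mean of three repeat readings of reporter signal inhibition above a set limit, cut at about 70% in these data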;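 also: 0% = tunicamycin plus vehicle and 100% = wells lacking tunicamycin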
Starred values were filed as active, the others as inactive; i = inactive; . = no result given; + = active, no number. Rows were chosen to be rich in hits. Some 12% of all compounds tested hit in one or more screens of this group.

SMILES | b-catenin transl | Autophagy mod | CHOP inh | Dynein cargo inh | Lmaj promast | MT stabilizer | CHOP inh conf
COc1ccc(/C=C(/CC(=O)NCc2ccc(Cl)cc2)c2nc3ccccc3s2)cc1 | . | i | -23 | 0.082 | 30 | 4 | .
O=C(N/N=C/c1cccc(O)c1)c1ccc(COc2ccc3c(c2)CCC3)o1 | . | i | 109* | 1.5 | 1 | 2 | -4
NC(=O)CC(NC(=O)Cc1ccc(Br)cc1)c1ccc(NCc2cc(F)ccc2F)c([N+](=O)[O-])c1 (stereo unspecified) | 0 | . | 97* | -0.79 | . | . | 7
Cc1ccc(NCc2n[nH]c(=S)n2Cc2ccccc2)cc1Cl | 0 | i | 100* | -0.41 | 3 | 1 | -45
Cc1ccc(-c2nnc(-c3ccc(NC(=O)Cc4cccs4)cc3)o2)cc1 | -2 | + | 105* | 0.55 | -3 | 6 | 102*
Cc1cc(C)cc(OCc2ccc(C(=O)N3N=C(C(F)F)CC3(O)C(F)F)o2)c1 (stereo unspecified) | -1 | i | 102* | -0.5 | 1 | 2 | 57
CCc1nc2ccccc2c(C(=O)Oc2cccc3cccnc23)c1C | 0 | i | 8 | -1.5 | 2 | 3 | .
CCOC(=O)C1CCCN(Cc2cccc(Cl)c2)C1 (stereo unspecified) | -1 | i | 37 | -0.38 | -1 | 2 | .
CNC(CC(=O)c1ccc([N+](=O)[O-])cc1)C(Cl)(Cl)Cl (stereo unspecified) | -1 | i | 110* | -3.5* | 100* | 6 | -12
CCCCCc1ccc(OCCOCCn2c[n+](C)c3ccccc32)c(CCCCC)c1 | -1 | i | 108* | -5.6 | 101* | 79 | 122*
COC(=O)C(Cc1ccccc1)NS(=O)(=O)c1ccc(F)cc1Br (stereo unspecified) | 1 | . | 6 | 0.5 | . | . | .
CC(=O)Nc1sc(N/N=C\c2ccccc2Cl)nc1-c1cccs1 | 4 | i | 103* | -0.18 | -2 | 1 | 3
COc1ccc(Cn2c(SCc3ccccc3C)nc3cc(OC)c(OC)cc3c2=N)cc1 | 9 | i | 107* | 0.039 | 100* | 35 | 120*
COc1ccc(CN(Cc2ccc(OC)cc2)S(=O)(=O)c2ccc(-n3cnnn3)c(C)c2)cc1 | 2 | i | -6 | -0.11 | 49 | 4 | .
CCCOc1ccc(C(=O)N2CCCc3ccccc32)cc1 | -1 | i | -4 | 0.3 | 8 | 4 | .
Cc1ccc2oc(-c3cccc(NC(=O)Cc4cccs4)c3)nc2c1 | . | i | 98* | -0.88 | -1 | 2 | 26
O=C1c2ccc(Oc3cccc([N+](=O)[O-])c3)cc2C(=O)N1c1ccccn1 | -1 | i | 10 | -0.46 | -5 | 3 | .
Cc1oc(=O)c(NC(=O)c2ccc(Cl)cc2)cc1C(=O)c1ccccc1 | . | i | 106* | 0.54 | 4 | 3 | 23
CC[n+]1c(P(=O)([O-])c2ccccc2)[nH]c2ccccc21 | 0 | i | -15 | -0.0056 | 0 | 2 | .
